STK33 kinase inh: blocks human STK33 kinase activity; purified STK33, MBP phosphorylation, ADP-Glo luminescence; inhibition, % at 10 µM; AID 2661; Q9BYT3; 0.073% of 320,000 active;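 active means inhibition at or above 25%, using the most active replicate where run in duplicate; inactive means inhibition below 25%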
GSK3 alpha inh: inhibitors of human GSK-3 alpha kinase; AID 2650; 0.1% of 320,000 active; P49840; ADP-Glo luminescence, 60 min; inhibition, % at 10 µM;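 active means more than half of replicates show inhibition above 20%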;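 further: GST-tagged GSK-3 alpha with peptide substrate and 25 µM ATP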
MT1-MMP act inh: inhibitors of human MT1-MMP activation; GFP/RFP ratio change, % at 20 µM; HT1080 RFP-PRO-GFP cells, GFP/RFP ratio fluorescence, overnight; percent of plate control window, DMSO zero; P50281; 0.061% of 360,000 active; AID 651647;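 active means GFP/RFP ratio change of at least 30% with cell ATP level not reduced by more than half and red fluorescence within 50% of control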
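Material: RFP-PRO-GFP reporter HT1080 cells. Dosing: single-point 20 µM compound, 1% DMSO. Controls: DMSO and RFP-L50D-GFP cell wells. Timing: cells overnight before dosing, compound overnight, 37 °C, 5% CO2. Measure: GFP/RFP fluorescence ratio.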
GSK3B inh: inhibitors of human GSK3beta kinase | P49841 | GST-GSK3beta kinase, ADP-Glo luminescence, 60 min; hits give low values | activity score (negative = inhibition), % at 10 µM | 0.038% of 300,000 active;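 active means more than half of replicate wells score below -50%, meaning over 50% inhibition versus plate controls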
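Assay system: GST-tagged human GSK3beta kinase, cell-free; Input: 1.6 ng GSK3beta; Medium: Tris/MgCl2 kinase buffer; Timing: 60 min enzyme reaction, room temperature; Signal: ADP-Glo luminescence quantifying ADP generated by kinase; Evaluation: score relative to plate controls; Benchmarks: DMSO neutral wells and GW8510 at 20 µM as positive.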
Pemphigus Ab inh: inhibitors of pemphigus antibody binding to human desmoglein-3; P32926; DSG3-coupled beads, scFv-anti-DSG3-GFP binding, flow cytometry; hits give low values; AID 588358; 0.48% of 310,000 active; binding (percent of control), % at 10 µM;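 active means binding more than 3 SD below its plate's average and above zero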;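 further: hits lower antibody fragment binding to DSG3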
Target sequence (P32926 whole entry, looked up, the tested form may be a part): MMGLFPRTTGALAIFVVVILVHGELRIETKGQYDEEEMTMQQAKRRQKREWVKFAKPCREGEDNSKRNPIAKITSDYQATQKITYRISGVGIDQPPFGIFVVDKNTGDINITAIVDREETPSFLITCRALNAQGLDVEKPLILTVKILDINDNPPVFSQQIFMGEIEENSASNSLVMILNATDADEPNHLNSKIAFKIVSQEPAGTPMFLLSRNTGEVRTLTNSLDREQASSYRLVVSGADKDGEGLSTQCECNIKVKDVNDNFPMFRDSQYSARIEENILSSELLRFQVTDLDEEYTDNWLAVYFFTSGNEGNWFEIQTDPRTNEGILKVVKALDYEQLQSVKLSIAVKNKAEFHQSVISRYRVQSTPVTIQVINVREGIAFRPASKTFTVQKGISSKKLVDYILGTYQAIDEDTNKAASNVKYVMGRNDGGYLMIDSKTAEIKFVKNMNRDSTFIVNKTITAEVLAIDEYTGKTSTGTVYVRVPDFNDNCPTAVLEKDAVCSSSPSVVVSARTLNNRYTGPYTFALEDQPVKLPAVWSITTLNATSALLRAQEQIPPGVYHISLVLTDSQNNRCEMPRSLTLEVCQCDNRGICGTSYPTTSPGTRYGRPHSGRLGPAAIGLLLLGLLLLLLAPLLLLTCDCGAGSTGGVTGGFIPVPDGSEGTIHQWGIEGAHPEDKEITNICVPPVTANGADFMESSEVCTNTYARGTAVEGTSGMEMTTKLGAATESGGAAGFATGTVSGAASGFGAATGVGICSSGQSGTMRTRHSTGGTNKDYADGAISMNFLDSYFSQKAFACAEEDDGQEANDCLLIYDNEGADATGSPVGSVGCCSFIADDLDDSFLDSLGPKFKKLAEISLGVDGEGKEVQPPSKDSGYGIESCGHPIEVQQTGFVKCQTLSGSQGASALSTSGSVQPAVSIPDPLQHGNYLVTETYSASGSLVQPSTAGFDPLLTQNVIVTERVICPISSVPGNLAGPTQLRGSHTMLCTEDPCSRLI
Hits are given with their value; – = inactive; · = no result shown. Compounds with a hit are over-represented: about 0.63% of the library has one in this group of screens.

SMILES | STK33 kinase inh | GSK3 alpha inh | MT1-MMP act inh | GSK3B inh | Pemphigus Ab inh
CC1(C(=O)NS(=O)(=O)c2cccc(OC(F)F)c2)CCN1C(=O)C1CCCCC1 (stereo unspecified) | · | · | – | · | ·
CC(=O)NC(CCS(C)(=O)=O)C(=O)Nc1nc(C)cs1 (stereo unspecified) | – | – | – | – | 81
Cc1c(S(=O)(=O)N2CCN(c3cccc(C(F)(F)F)c3)CC2)c(=O)n(C)c(=O)n1C | – | – | – | – | –
COc1cccc(CNC(=O)c2cc3c(c(-c4cccc(-c5cccc(C#N)c5)c4)n2)[C@H](CCO)N(S(=O)C(C)(C)C)C3)c1 (stereo partly specified) | · | · | – | · | ·
O=C(CSc1nc2nn(-c3ccccc3)c(=O)c-2c2n1CCCCC2)Nc1ccc(F)c(F)c1 | – | – | – | · | -12.1
CCCn1c(C)nc2c(c1=O)c1nc3ccccc3nc1n2CCC1=CCCCC1 | – | – | – | – | –
CCCCn1nnnc1C(c1ccccc1)N1CCN(c2ncc(C(F)(F)F)cc2Cl)CC1 (stereo unspecified) | · | · | – | · | ·
COc1ccc(/C=N/n2c(-c3n[nH]c4c3CCC4)n[nH]c2=S)cc1OC | – | – | – | – | –
COc1ccc(N2CCN(C(=O)COC(=O)/C=C/c3ccc(C(F)(F)F)cc3)CC2)cc1 | – | – | – | – | –
CC1(C(=O)NCc2ccccc2)CSCC(=O)N1C1CC1 (stereo unspecified) | · | · | – | · | ·
COC(=O)[C@@]12C[C@@H](CC(=O)N3CCN(C(=O)c4ccco4)CC3)C(=O)N(Cc3cccc4ccccc34)C1=CCC(C)(C)C2 | · | · | – | · | ·
COc1ccc(NC(=O)c2cc(C3CCCCN3C(=O)c3cc(OC)c(C)c(OC)c3)on2)c(C)c1 (stereo unspecified) | · | · | – | · | ·
CCN(CC)c1ccc(C(=O)OCc2cc(=O)oc3cc(O)ccc23)cc1 | – | – | – | – | 86
OC(c1cccnc1)c1nc(/C=C/c2ccc(C(F)(F)F)cc2)cs1 (stereo unspecified) | · | · | – | · | ·
Cc1cc2oc(=O)cc(-c3ccccc3)c2c(C)c1-c1ccc(CO)cc1 | · | · | – | · | –
CCOC(=O)C1=C[C@@H](C(C)(C)C)N(S(=O)(=O)c2ccc(C)cc2)[C@H]1c1ccc(Cl)c(Cl)c1 | · | · | – | · | ·
COc1ccc(-c2c(C(=O)c3ccc(Br)cc3)[nH]c(N)c2C(=O)c2ccccc2)cc1OC | · | · | – | · | ·
CCCCCCCCN1C(=O)[C@H](CC(=O)N2CCSCC2)C[C@@]2(C(=O)OC)CCCCC=C12 | · | · | – | · | ·
Nc1nc(Nc2ccc(Cl)cc2)nc(NCCO)c1[N+](=O)[O-] | – | 55 | – | – | –
COc1ccc(S(=O)(=O)N2CCN(CC(=O)Nc3ccccc3OC)CC2)cc1 | – | – | – | – | 75
Cn1c(=O)c(=O)n(C)c2cc(S(=O)(=O)N3CCN(c4cccc(C(F)(F)F)c4)CC3)ccc21 | – | – | – | – | 70.6
Fc1cccc(CN2CCN(Cc3nc(-c4cnccn4)no3)CC2)c1 | – | – | – | – | -16
CC(=O)c1ccc(NC(=O)CSc2nc3nn(-c4ccccc4)c(=O)c-3c3n2CCCCC3)cc1 | · | · | – | · | –
O=C(N/N=C/C(Cl)=C/c1ccc([N+](=O)[O-])cc1)C(=O)Nc1ccccc1C(=O)O | – | – | – | – | –
OCCN1CCN(c2nc(-c3ccccc3O)nc3ccccc23)CC1 | 40 | – | – | – | –
SMILES | STK33 kinase inh | GSK3 alpha inh | MT1-MMP act inh | GSK3B inh | Pemphigus Ab inh
COc1ccc(/C=N/NC(=O)c2ccc(Cn3cc([N+](=O)[O-])cn3)o2)c(OC)c1C | – | – | – | – | –
Cc1cc(=O)n(Nc2ccccc2)c(O)c1C#N | · | · | – | · | 64
O=C(CNC(=O)/C=C/c1ccco1)N=Nc1c(O)[nH]c2ccccc12 | – | – | – | – | 45
COc1ccc(N2CCN(C(=O)COC(=O)/C=C/c3ccc(OC(F)F)cc3)CC2)cc1 | · | · | – | – | 89.8
Cn1c(O)c(N=NC(=O)c2ccccc2O)c2ccccc21 | – | – | – | – | –
COc1ccccc1NC(=S)NN=C(C)c1ccccn1 | · | · | – | · | -0.8
O=C(NCc1ccncc1)[C@@H]1CCCN1C(=O)[C@@H]1CCCN1C(=O)c1cccc2ccccc12 | · | · | – | · | ·
CCCNC(=O)C[C@H]1CC[C@@H]2[C@H](COC[C@@H](O)CN2C(=O)c2ccccn2)O1 | · | · | – | · | ·
COc1ccc(C(=O)Nc2ccc3[nH]ccc3c2)cc1OC | – | – | – | – | 85
CN(C(=O)COC(=O)c1ccc(-c2ccc(O)cc2)cc1)C1CCS(=O)(=O)C1 (stereo unspecified) | – | · | – | – | 70
Cc1occc1C(=O)N=Nc1c(O)n(C)c2ccccc12 | – | – | – | – | 84
Cc1ccc(S(=O)(=O)N2C3CC(c4ccccc4)N(S(=O)(=O)c4ccccc4Cl)CC3C(=O)C[C@H]2c2ccccc2)cc1 (stereo partly specified) | · | · | – | · | ·
CN1C(C(=O)NCc2cccc(Br)c2)CC2Cn3c(nc4cc5ccccc5cc43)C21 (stereo unspecified) | – | – | – | – | 91
CC(C)C1C(=O)N(Cc2cn(CC3CCCCC3)nn2)CCS(=O)(=O)N1Cc1ccc(-c2cccc(CO)c2)cc1 (stereo unspecified) | · | · | – | · | –
O=C(c1[nH]c(C(F)(F)F)nc1-c1ccccc1)N1CCN(c2cccc(C(F)(F)F)n2)CC1 | · | · | – | · | ·
O=C(CCCCCCC(=O)c1ccccc1)c1ccccc1 | – | – | – | – | 62
CCOc1ccccc1NC(=O)C(=O)N/N=C/c1ccc([N+](=O)[O-])cc1 | – | – | – | – | 93
CCOc1ccc(N2C(=O)C3Sc4[nH]c(=O)sc4C(c4ccc(OC)c(OC)c4)C3C2=O)cc1 (stereo unspecified) | – | – | – | – | –
CC1(Oc2ccccc2-c2ccno2)CCN(Cc2csc3ccccc23)C1 (stereo unspecified) | · | · | – | · | ·
Cc1ccc(N(CC(O)CN2CCCCC2)S(=O)(=O)c2ccccc2)cc1 (stereo unspecified) | – | 94 | – | – | –
Cc1c(C(=O)N2CCN(C(=O)c3ccco3)CC2)sc2nc(-c3ccc(F)cc3)cn12 | – | – | – | – | –
O=C(/C=C/c1ccco1)NCc1ccco1 | – | – | – | – | 80
O=[N+]([O-])c1cc(/C=N/O)ccc1Oc1ccccc1Cl | – | 65 | – | -52 | –
O=C(N/N=C/c1ccc([N+](=O)[O-])cc1)c1cc(C2CC2)[nH]n1 | – | – | – | – | –
S=c1[nH]c(-c2ccccc2)cn1/N=C/c1ccc(Br)cc1 | – | – | – | – | –
Cc1ccc(C(=O)NCCc2nnc3ccc(SCC(=O)Nc4nnc(C)s4)nn23)cc1 | · | · | – | · | –
c1nc(SSc2ncnc3nc[nH]c23)c2[nH]cnc2n1 | · | · | – | · | 66
CNC(=S)N/N=C/c1ccc(-c2cc([N+](=O)[O-])ccc2Cl)o1 | – | – | – | – | -12
NS(=O)(=O)c1ccc(NC(=O)CSc2nnc(-c3ccc(O)cc3)o2)cc1 | – | 53 | – | – | –
NC(=O)Cc1ccc(C(=O)c2ccc(F)cc2)s1 | – | – | – | – | 74.6

From PubChem
